The source made the active and inactive calls. The calls are words filed in the database; no cut-off is given here.
Legend:
Plasmodium falciparum [1] = assay: Antiplasmodial activity against chloroquine-resistant Plasmodium falciparum Dd2 infected in human erythrocytes assessed as reduction in microbial growth after 72 hrs by SYBR green I staining based fluorescence assay; format: functional, organism-based; details: Dd2, Erythrocyte
Summary of the method: (§1)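 SYBR Green I assay: twofold serial dilutions on P. falciparum cultures at 1% parasitemia, 1% hematocrit, 37 °C, 5% CO₂, 72 h, max 0.1% DMSO. DMSO and CQ as growth and inhibition controls. Plates frozen at −80 °C, thawed, lysed in Tris/saponin/EDTA/Triton buffer with 0.01% SYBR Green I, 1 h dark at room temperature. Fluorescence read at 485 ex/530 em. EC50 by nonlinear dose–response fit.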

Plasmodium falciparum [2] = assay: Antiplasmodial activity against chloroquine-sensitive Plasmodium falciparum 3D7 infected in human erythrocytes assessed as reduction in microbial growth after 72 hrs by SYBR green I staining based fluorescence assay; format: functional, organism-based; details: for Activity: Erythrocyte; for EC50: 3D7, Erythrocyte; summary of the method: as §1

| SMILES | EC50 (Plasmodium falciparum [1]) [µM] | Activity (Plasmodium falciparum [2]) | EC50 (Plasmodium falciparum [2]) [µM] |
| --- | --- | --- | --- |
| Fc1cc(/C=C/c2cc(NCCCCN3CCOCC3)c3cc(Cl)ccc3n2)cc(F)c1F | 0.13 | – | – |
| CN(C)CCNc1cc(/C=C/c2ccc(F)cc2)nc2ccccc12 | 0.0255 | – | – |
| COc1ccc2nc(/C=C/c3ccco3)cc(NCCN(C)C)c2c1 | 0.0887 | – | – |
| Fc1ccc(/C=C/c2cc(NCCN3CCCC3)c3cc(Cl)ccc3n2)cc1 | 0.0923 | – | – |
| CN(C)CCCCNc1cc(/C=C/c2ccc([N+](=O)[O-])cc2)nc2ccc(Cl)cc12 | 0.0525 | – | – |
| COc1ccc2nc(CCc3ccncc3)cc(NCCN(C)C)c2c1 | 0.709 | – | – |
| COc1cc(/C=C/c2cc(NCCN(C)C)c3cc(F)ccc3n2)cc(OC)c1OC | 0.0386 | – | – |
| COc1ccc(/C=C/c2cc(NCCN(C)C)c3cc(Cl)ccc3n2)cc1OC | 0.0389 | – | – |
| Fc1ccc(/C=C/c2cc(NCCCCN3CCOCC3)c3cc(Cl)ccc3n2)nc1 | 0.0731 | – | – |
| Fc1cccnc1/C=C/c1cc(NCCCCN2CCOCC2)c2cc(Cl)ccc2n1 | 0.197 | Active | – |
| CN1CCN(CCCCNc2cc(/C=C/c3ccccc3)nc3ccc(Cl)cc23)CC1 | 0.0589 | – | – |
| Fc1ccc(/C=C/c2cc(N3CCCC3)c3cc(Cl)ccc3n2)cc1 | 0.428 | – | – |
| CN(C)CCCCNc1cc(/C=C/c2ccccc2)nc2ccc(Cl)cc12 | 0.068 | – | – |
| FC(F)(F)c1ccc(/C=C/c2cc(NCCCN3CCOCC3)c3cc(Cl)ccc3n2)cc1 | 0.0848 | – | – |
| CN(C)CCNc1cc(/C=C/c2ccco2)nc2ccc(Cl)cc12 | 0.037 | – | – |
| CN(C)CCNc1cc(/C=C/c2ccccc2)nc2ccccc12 | 0.0807 | – | – |
| Clc1ccc2nc(-c3ccncc3)cc(NCCCCN3CCOCC3)c2c1 | 0.796 | – | – |
| CN(C)CCNc1cc(/C=C/c2ccccc2)nc2ccc(Cl)cc12 | 0.0224 | – | – |
| N#Cc1ccc(/C=C/c2cc(N3CCOCC3)c3cc(Cl)ccc3n2)cc1 | 1.01 | – | – |
| CN(C)CCNc1cc(/C=C/c2nccs2)nc2ccc(Cl)cc12 | 0.24 | – | – |
| COc1ccc(/C=C/c2cc(NCCN(C)C)c3cc(F)ccc3n2)cc1 | 0.0378 | – | – |
| CN(C)CCNc1cc(/C=C/c2ccc([N+](=O)[O-])cc2)nc2ccccc12 | 0.0479 | – | – |
| FC(F)(F)c1cccc(/C=C/c2cc(NCCCCN3CCOCC3)c3cc(Cl)ccc3n2)c1 | 0.0339 | – | – |
| CN(C)CCNc1cc(/C=C/c2cccs2)nc2ccc(F)cc12 | 0.111 | – | – |
| Clc1ccc2nc(/C=C/c3ccncc3)cc(N3CCOCC3)c2c1 | 3.59 | – | – |
| Fc1cc(F)c(F)c(/C=C/c2cc(NCCCCN3CCOCC3)c3cc(Cl)ccc3n2)c1 | 0.588 | Active | – |

| SMILES | EC50 (Plasmodium falciparum [1]) [µM] | Activity (Plasmodium falciparum [2]) | EC50 (Plasmodium falciparum [2]) [µM] |
| --- | --- | --- | --- |
| FC(F)(F)c1cc(/C=C/c2cc(NCCCCN3CCOCC3)c3cc(Cl)ccc3n2)cc(C(F)(F)F)c1 | 0.108 | – | – |
| Clc1ccc2nc(/C=C/c3ccncc3)cc(NCCN3CCOCC3)c2c1 | 0.137 | – | – |
| Fc1ccc(/C=C/c2cc(NCCCCN3CCOCC3)c3cc(Cl)ccc3n2)cn1 | 0.0546 | Active | – |
| CN1CCN(CCNc2cc(/C=C/c3ccncc3)nc3ccc(Cl)cc23)CC1 | 0.0533 | – | – |
| Clc1ccc2nc(/C=C/C=C/c3ccccc3)cc(NCCCCN3CCOCC3)c2c1 | 0.143 | – | – |
| COc1ccc2nc(/C=C/c3cccnc3)cc(NCCN(C)C)c2c1 | 0.071 | – | – |
| Clc1ccc2nc(/C=C/c3ccncc3)cc(NCCN3CCCC3)c2c1 | 0.0677 | – | – |
| CN(C)CCNc1cc(/C=C/c2cccs2)nc2ccc(Cl)cc12 | 0.0297 | – | – |
| COc1ccc2nc(/C=C/c3ccccc3[N+](=O)[O-])cc(NCCN(C)C)c2c1 | 0.0563 | – | – |
| COc1ccc2nc(/C=C/c3cccs3)cc(NCCN(C)C)c2c1 | 0.08 | – | – |
| COc1ccc(/C=C/c2cc(NCCN(C)C)c3cc(OC)ccc3n2)cc1 | 0.0436 | – | – |
| COc1cc(/C=C/c2cc(NCCN(C)C)c3cc(Cl)ccc3n2)cc(OC)c1OC | 0.0444 | – | – |
| COc1ccc2nc(C)cc(NCCN(C)C)c2c1 | 5.52 | – | – |
| Fc1ccc(/C=C/c2cc(NCCCN3CCOCC3)c3cc(Cl)ccc3n2)cc1 | 0.0408 | – | – |
| COc1ccc(/C=C/c2cc(NCCN(C)C)c3cc(F)ccc3n2)cc1OC | 0.0411 | – | – |
| Fc1ccc(/C=C/c2cc(N3CCOCC3)c3cc(Cl)ccc3n2)cc1 | 6.75 | – | – |
| COc1ccc2nc(/C=C/c3cccc([N+](=O)[O-])c3)cc(NCCN(C)C)c2c1 | 0.0495 | – | – |
| Fc1ccc(/C=C/c2cc(N3CCC(N4CCCCC4)CC3)c3cc(Cl)ccc3n2)cc1 | 0.487 | – | 0.155 |
| Fc1ccc(/C=C/c2cc(N3CCN(c4ccccn4)CC3)c3cc(Cl)ccc3n2)cc1 | 3.3 | – | 0.155 |
| Clc1ccc2nc(-c3ccccc3)cc(NCCCCN3CCOCC3)c2c1 | 0.423 | – | – |
| Fc1ccc(/C=C/c2cc(Nc3ccc(N4CCCCC4)cc3)c3cc(Cl)ccc3n2)cc1 | 0.667 | – | 0.155 |
| COc1ccc2nc(/C=C/c3ccc(F)cc3)cc(NCCN(C)C)c2c1 | 0.0329 | – | – |
| Cc1cc(NCCCCN(C)C)c2cc(Cl)ccc2n1 | 1.25 | – | – |
| CN(C)CCNc1cc(/C=C/c2cccnc2)nc2ccc(Cl)cc12 | 0.0336 | – | – |
| Fc1cc(F)cc(/C=C/c2cc(NCCCCN3CCOCC3)c3cc(Cl)ccc3n2)c1 | 0.185 | – | – |
| CN(C)CCNc1cc(/C=C/c2ccncc2)nc2ccc(F)cc12 | 0.0361 | – | – |

| SMILES | EC50 (Plasmodium falciparum [1]) [µM] | Activity (Plasmodium falciparum [2]) | EC50 (Plasmodium falciparum [2]) [µM] |
| --- | --- | --- | --- |
| Clc1ccc2nc(/C=C/c3ccncc3)cc(Nc3ccc(N4CCCCC4)cc3)c2c1 | 0.793 | – | 0.155 |
| Clc1ccc2nc(/C=C/c3ccccc3)cc(NCCN3CCCC3)c2c1 | 0.107 | – | – |
| COc1ccc2nc(/C=C/c3ccccn3)cc(NCCN(C)C)c2c1 | 1.03 | – | – |
| CN(C)CCNc1cc(/C=C/c2ccc([N+](=O)[O-])cc2)nc2ccc(F)cc12 | 0.0309 | – | – |
| COc1ccc(/C=C/c2cc(NCCN(C)C)c3cc(Cl)ccc3n2)cc1 | 0.0348 | – | – |
| CN(C)CCNc1cc(/C=C/c2ccccn2)nc2ccc(Cl)cc12 | 0.0675 | – | – |
| CN(C)CCNc1cc(/C=C/c2ccc(F)cc2)nc2ccc(F)cc12 | 0.0309 | – | – |
| COc1ccc2nc(/C=C/c3ccc([N+](=O)[O-])cc3)cc(NCCN(C)C)c2c1 | 0.0286 | – | – |
| Clc1ccc2nc(/C=C/c3ccncc3)cc(N3CCN(c4ccccn4)CC3)c2c1 | 2.57 | – | 0.155 |
| CN(C)CCNc1cc(/C=C/c2ccc([N+](=O)[O-])cc2)nc2ccc(Cl)cc12 | 0.0287 | – | – |
| FC(F)(F)c1ccccc1/C=C/c1cc(NCCCCN2CCOCC2)c2cc(Cl)ccc2n1 | 0.104 | – | – |
| Cc1cc(NCCN(C)C)c2cc(Cl)ccc2n1 | 0.732 | – | – |
| Fc1cnccc1/C=C/c1cc(NCCCCN2CCOCC2)c2cc(Cl)ccc2n1 | 0.0796 | – | – |
| Fc1ccc(/C=C/C=C/c2cc(NCCCCN3CCOCC3)c3cc(Cl)ccc3n2)cc1 | 0.0965 | – | – |
| CN(C)CCNc1cc(/C=C/c2ccco2)nc2ccc(F)cc12 | 0.0826 | – | – |
| CN(C)CCNc1cc(/C=C/c2ccccc2)nc2ccc(F)cc12 | 0.021 | – | – |
| Fc1ccc(/C=C/c2cc(NCCCCN3CCOCC3)c3cc(Cl)ccc3n2)c(F)c1 | 0.0726 | – | – |
| COc1ccc2nc(/C=C/c3ccncc3)cc(NCCN(C)C)c2c1 | 0.0388 | – | – |
| CN(C)CCCCNc1cc(/C=C/c2ccc(F)cc2)nc2ccc(Cl)cc12 | 0.0512 | – | – |
| CN1CCN(CCCCNc2cc(/C=C/c3ccc(F)cc3)nc3ccc(Cl)cc23)CC1 | 0.043 | – | – |
| Fc1cc(F)c(/C=C/c2cc(NCCCCN3CCOCC3)c3cc(Cl)ccc3n2)cc1F | 0.197 | Active | – |
| FC(F)(F)Oc1ccc(/C=C/c2cc(NCCCCN3CCOCC3)c3cc(Cl)ccc3n2)cc1 | 0.0566 | – | – |
| CN(C)CCNc1cc(CCc2ccncc2)nc2ccc(Cl)cc12 | 0.259 | – | – |
| Clc1ccc2nc(/C=C/c3ccncc3)cc(N3CCCC3)c2c1 | 1.19 | – | – |
